Assay results from ChEMBL document CHEMBL1121528, “Synthesis and pharmacology of 8-amino-3-(cyclopropylmethyl)-1,2,3,4,5,6-hexahydro-cis-6,11-dimethyl-2,6-methano-3-benzazocine and related compounds” (1980).
Calls of active or inactive are those of the source. No cut-off for these calls is given here.

Experiments:
Rattus norvegicus [1] = experiment: Analgesic dose required for its phenazocine antagonistic activity in rat after peroral administration; assay type: functional
Method in brief: (§1)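 Narcotic antagonist activity in rats by the Harris–Pierson tail-flick procedure against phenazocine, with compounds given orally. AD50 reported in mg/kg with 95% confidence limits, calculated as free base.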

Mus musculus [2] = experiment: Effective dose required for its agonist activity in mouse by acetylcholine writhing test after sc administration; assay type: functional
Method in brief: (§2)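 Agonist (analgesic) screens: modified D'Amour-Smith tail-flick, phenylquinone-induced writhing, acetylcholine-induced writhing (mouse), and rat bradykinin test. Compounds given sc or po.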

Rattus norvegicus [3] = experiment: Analgesic dose required for its phenazocine antagonistic activity in rat after peroral administration; ? = Questionable activity; assay type: functional, organism-based; method in brief: as §1
Mus musculus [4] = experiment: Effective dose required for its agonist activity in Phenylquinone writhing test after sc administration; assay type: functional; method in brief: as §2
Rattus norvegicus [5] = species: Rattus norvegicus; experiment: Tested for peroral analgesic dose required for its narcotic activity in meperidine; assay type: functional
Rattus norvegicus [6] = species: Rattus norvegicus; experiment: Analgesic dose required for its narcotic activity in morphine; assay type: functional
Mus musculus [7] = experiment: Effective dose required for its agonist activity in mouse by phenylquinone test after sc administration; assay type: functional; method in brief: as §2
Mus musculus [8] = experiment: Effective dose required for its agonist activity in phenylquinone test after po administration; assay type: functional; method in brief: as §2
Rattus norvegicus [9] = experiment: Analgesic dose required for its narcotic activity in Phenazocine after po administration; assay type: functional
Mus musculus [10] = experiment: Effective dose required for its agonist activity in acetylcholine test after sc administration; assay type: functional; method in brief: as §2
Rattus norvegicus [11] = experiment: Effective dose required for its agonist activity in rat bradykinin test after sc administration; assay type: functional; method in brief: as §2
Rattus norvegicus [12] = experiment: Effective dose required for its agonist activity in rat bradykinin test after po administration; assay type: functional; method in brief: as §2
Rattus norvegicus [13] = experiment: Effective dose required for its agonist activity in rat tail flick test after sc administration; I = inactive; assay type: functional, organism-based; method in brief: as §2
Rattus norvegicus [14] = experiment: Analgesic dose required for its narcotic activity in meperidine after po administration; assay type: functional
Rattus norvegicus [15] = experiment: Analgesic dose required for its narcotic activity in meperidine after sc administration; assay type: functional
Mus musculus [16] = experiment: Effective dose required for its agonist activity in acetylcholine test after po administration; assay type: functional; method in brief: as §2
Rattus norvegicus [17] = experiment: Analgesic dose required for its narcotic activity morphine after po administration; assay type: functional
Rattus norvegicus [18] = experiment: Analgesic dose required for its narcotic activity in Phenazocine after sc administration; assay type: functional
Rattus norvegicus [19] = experiment: analgesic dose required for its phenazocine antagonistic activity in rat after peroral administration; I = inactive; assay type: functional, organism-based; method in brief: as §1
Rattus norvegicus [20] = experiment: Analgesic dose required for its narcotic activity in morphine after sc administration; assay type: functional
Rattus norvegicus [21] = experiment: Analgesic dose required for its phenazocine antagonistic activity in rat after peroral administration; I = inactive at 40; assay type: functional, organism-based; method in brief: as §1
Rattus norvegicus [22] = experiment: Analgesic dose required for its narcotic activity in meperidine after peroral administration; assay type: functional
Rattus norvegicus [23] = experiment: Effective dose required for its agonist activity in bradykinin test after sc administration; assay type: functional; method in brief: as §2
Rattus norvegicus [24] = experiment: Analgesic dose required for its narcotic activity morphine after peroral administration; assay type: functional
Rattus norvegicus [25] = experiment: Analgesic dose required for its narcotic activity in Phenazocine after peroral administration; assay type: functional

`C=CCN1CC[C@]2(C)c3cc(N)ccc3CC1[C@@H]2C` showed an AD50 (Rattus norvegicus [1]) of 1.5 mg/kg and an ED50 (Mus musculus [2]) of 2.5 mg/kg.
In the case of `CCCNc1ccc2c(c1)[C@@]1(C)CCN(CC3CC3)C(C2)[C@@H]1C`, the AD50 (Rattus norvegicus [3]) is reported as “Questionable activity” and the ED50 (Mus musculus [2]) is reported as 1.2 mg/kg.
Compound `C[C@H]1C2Cc3ccc([N+](=O)[O-])cc3[C@@]1(C)CCN2CC1CC1.Cl` has an ED50 (Mus musculus [4]) of 24 mg/kg and an AD50 (Rattus norvegicus [5]) of 9.6 mg/kg.
Work on `C[C@H]1C2Cc3ccc(NCc4ccccc4)cc3[C@@]1(C)CCN2CC1CC1` yielded an AD50 (Rattus norvegicus [1]) of 1 mg/kg.
For `C[C@H]1C2Cc3ccc(NCC4CC4)cc3[C@@]1(C)CCN2CC1CC1.Cl`, the AD50 (Rattus norvegicus [1]) was 8 mg/kg and the ED50 (Mus musculus [2]) was 0.7 mg/kg.
`C[C@H]1C2Cc3ccc(N)cc3[C@@]1(C)CCN2CC1CC1` was tested, and the AD50 (Rattus norvegicus [6]) was 3.7 mg/kg, the ED50 (Mus musculus [7]) was 1.4 mg/kg and the ED50 (Mus musculus [8]) was 7.2 mg/kg. For the same compound, the AD50 (Rattus norvegicus [9]) was 10 mg/kg, the ED50 (Mus musculus [10]) was 0.8 mg/kg and the ED50 (Rattus norvegicus [11]) was 1.2 mg/kg. For the same compound, the ED50 (Rattus norvegicus [12]) was 8.1 mg/kg, the ED50 (Rattus norvegicus [13]) was “inactive” and the AD50 (Rattus norvegicus [14]) was 8.8 mg/kg. The AD50 (Rattus norvegicus [15]) was 2 mg/kg, the ED50 (Mus musculus [16]) was 3.2 mg/kg and the AD50 (Rattus norvegicus [17]) was 15 mg/kg. For the same compound, the AD50 (Rattus norvegicus [18]) was 2.7 mg/kg.
With `C[C@H]1C2Cc3ccc(N)cc3[C@@]1(C)CCN2` the ED50 (Mus musculus [2]) was 6.1 mg/kg and the AD50 (Rattus norvegicus [19]) was “inactive”.
`CC(C)CN1CC[C@]2(C)c3cc(N)ccc3CC1[C@@H]2C` was tested, and the AD50 (Rattus norvegicus [1]) was 9.4 mg/kg and the ED50 (Mus musculus [2]) was 1.5 mg/kg.
In the case of `CNc1ccc2c(c1)[C@@]1(C)CCN(CC3CC3)C(C2)[C@@H]1C`, the AD50 (Rattus norvegicus [1]) is reported as 1.35 mg/kg and the ED50 (Mus musculus [2]) is reported as 0.44 mg/kg.
Work on `C[C@H]1C2Cc3ccc(N(C)C)cc3[C@@]1(C)CCN2CC1CC1` yielded an ED50 (Mus musculus [2]) of 0.79 mg/kg.
For `CC(C)=CCN1CC[C@]2(C)c3cc(O)ccc3C[C@H]1[C@H]2C` [(+)-PENTAZOCINE], the ED50 (Mus musculus [7]) was 3.8 mg/kg, the ED50 (Mus musculus [8]) was 95 mg/kg and the AD50 (Rattus norvegicus [9]) was 76 mg/kg. The AD50 (Rattus norvegicus [20]) was 9 mg/kg, the ED50 (Rattus norvegicus [11]) was 2.6 mg/kg and the Protection (Rattus norvegicus [12]) was 40 mg/kg. The ED50 (Rattus norvegicus [13]) was “inactive”, the AD50 (Rattus norvegicus [14]) was 68 mg/kg and the AD50 (Rattus norvegicus [15]) was 3.9 mg/kg. For the same compound, the AD50 (Rattus norvegicus [17]) was 140 mg/kg and the AD50 (Rattus norvegicus [18]) was 6.3 mg/kg.
With `CCNc1ccc2c(c1)[C@@]1(C)CCN(CC3CC3)C(C2)[C@@H]1C` the ED50 (Mus musculus [2]) was 1.3 mg/kg and the AD50 (Rattus norvegicus [21]) was “inactive”.
`CCCN1CC[C@]2(C)c3cc(N)ccc3CC1[C@@H]2C` gave an AD50 (Rattus norvegicus [1]) of 2 mg/kg and an ED50 (Mus musculus [2]) of 5.6 mg/kg.
`C[C@H]1[C@H]2Cc3ccc(O)cc3[C@]1(C)CCN2CC1CC1` [CYCLAZOCINE] showed an ED50 (Mus musculus [7]) of 0.04 mg/kg, an ED50 (Mus musculus [8]) of 3.6 mg/kg and an AD50 (Rattus norvegicus [20]) of 0.029 mg/kg. It also gave an AD50 (Rattus norvegicus [22]) of 4.2 mg/kg, an ED50 (Rattus norvegicus [23]) of 0.04 mg/kg and an ED50 (Rattus norvegicus [12]) of 3.7 mg/kg. For the same compound, the ED50 (Rattus norvegicus [13]) was “inactive”, the AD50 (Rattus norvegicus [15]) was 0.019 mg/kg and the AD50 (Rattus norvegicus [24]) was 4.3 mg/kg. It also gave an AD50 (Rattus norvegicus [25]) of 3.1 mg/kg and an AD50 (Rattus norvegicus [18]) of 0.028 mg/kg.
With `CCCCNc1ccc2c(c1)[C@@]1(C)CCN(CC3CC3)C(C2)[C@@H]1C` the ED50 (Mus musculus [2]) was 1 mg/kg and the AD50 (Rattus norvegicus [21]) was “inactive”.
